Experiment [1] addresses T1, Myeloperoxidase (Homo sapiens, UniProt P05164).
T1 sequence (P05164 whole entry): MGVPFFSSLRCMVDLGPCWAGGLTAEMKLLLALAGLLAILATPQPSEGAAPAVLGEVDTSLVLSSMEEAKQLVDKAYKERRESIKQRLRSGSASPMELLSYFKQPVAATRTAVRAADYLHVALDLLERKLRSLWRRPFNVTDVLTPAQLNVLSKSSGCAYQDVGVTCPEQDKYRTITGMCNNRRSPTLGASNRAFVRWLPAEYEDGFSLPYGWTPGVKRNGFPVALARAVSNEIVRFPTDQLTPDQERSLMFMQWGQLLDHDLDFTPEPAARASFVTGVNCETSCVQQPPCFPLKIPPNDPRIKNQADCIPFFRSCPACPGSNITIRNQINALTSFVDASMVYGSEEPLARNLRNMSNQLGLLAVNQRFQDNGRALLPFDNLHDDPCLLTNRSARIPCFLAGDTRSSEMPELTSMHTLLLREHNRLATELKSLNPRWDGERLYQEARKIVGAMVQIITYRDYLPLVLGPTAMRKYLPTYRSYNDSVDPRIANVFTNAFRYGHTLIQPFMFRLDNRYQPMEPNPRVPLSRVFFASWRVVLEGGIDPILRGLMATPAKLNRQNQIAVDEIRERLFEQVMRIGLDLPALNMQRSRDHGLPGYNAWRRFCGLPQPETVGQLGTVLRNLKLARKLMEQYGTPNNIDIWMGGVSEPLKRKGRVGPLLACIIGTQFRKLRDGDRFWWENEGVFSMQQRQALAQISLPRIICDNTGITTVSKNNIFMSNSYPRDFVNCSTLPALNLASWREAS
The experiment in a line: ChEBML_223053. On the procedure: (§1) Compound was tested for the induction of nonspecific myeloperoxidase (MPO) release

In experiment [2] the target is T1, Myeloperoxidase. The description is as §1. In outline:
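Freshly isolated human PMN (Ficoll-Hypaque, erythrocytes lysed with NH4Cl/EDTA/KHCO3), 4×10^5/mL in HBSS. Preincubated with compound or 1% aqueous DMSO 20 min at 37 °C, then cytochalasin B (5 μg/mL final) 5 min. Stimulated 5 min at 37 °C with C5a or fMLF, or no stimulus for nonspecific release. MPO read with dimethoxybenzidine/H2O2 at pH 6.0, azide-quenched at 2 min, A450. Duplicate or triplicate.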

This passage reports EC50 results from BindingDB's records for doi:10.1021/jm00080a008 (Merck Sharp and Dohme Research Laboratories, 1992).

In general, EC50 refers to the concentration giving half of the maximal effect. A high value points to lower potency in that assay.

Turning to `Cc1cc(N)c2cc(NC(=O)Nc3ccc4nc(C)cc(N)c4c3)ccc2n1` [Aminoquinuride], the concentration for a half-maximal effect (EC50) on Myeloperoxidase [1] is < 3 µM.
Turning to `Cc1cc(N)c2cc(NC(=O)/C=C/c3ccccc3Cl)ccc2n1` [MLS000737665], at Myeloperoxidase [2], the EC50 was < 3 µM.
